High-throughput results (PubChem)
pPAFAH inh: inhibitors of human plasma PAF acetylhydrolase (pPAFAH) | recombinant pPAFAH, FP-rhodamine probe fluorescence polarization | inhibition, % at 3.39 µM | 330,000 tested, 1.5% active | AID 463082;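 active = inhibition above the mean inhibition across the screen plus 3 SD, cut at about 25% in these data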;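 also: inhibitors block binding of the rhodamine activity-based probe so polarization drops; 0% = enzyme with DMSO and 100% = wells lacking pPAFAH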
ASAP1 GAP inh: blocks human ASAP1-stimulated Arf1 GTP hydrolysis; Q9ULH1; GDP FP detection; inhibition, % at 16.5 µM; 360,000 tested, 0.19% active; in the data active = inhibition above about 25%;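 also: 0% = vehicle with enzyme and substrate and 100% = no enzyme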
ARFGAP1 inhibitor: inhibitors of rat ARFGAP1; Q62848; Arfgap1-stimulated ARF1 GTP hydrolysis, GDP FP detection; inhibition, % at 16.5 µM; 360,000 tested, 0.26% active; AID 651572;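 active = inhibition above a per-plate limit, mean inhibition of low control wells plus 3 SD, cut at about 25% in these data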;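 also: 0% = DMSO wells with enzyme and 100% = wells lacking Arfgap1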
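Material – truncated rat Arfgap1 GAP domain · Buffer or medium – HEPES-based buffer, pH 7.5 · Reagent – human ARF1(Δ1-17)-GTP substrate · Dosing – 16.5 µM single point, 1.26% DMSO · Schedule – GTP hydrolysis reaction 2 h at 25 °C · Technique – GDP detection by fluorescence polarization · Benchmarks – No-Arfgap1 wells (100%) versus DMSO full-reaction wells (0%) · Repeats – single replicate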
PAFAH1B2 FP inh: inhibitors of human PAFAH1B2 | P68402 | recombinant PAFAH1B2, FP-rhodamine activity probe, fluorescence polarization | inhibition, % at 3.39 µM | 340,000 tested, 1.2% active | AID 492953;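 active = inhibition above the mean of all tested compounds plus 3 SD, cut at about 24% in these data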;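 also: 0% = enzyme with DMSO and 100% = wells lacking PAFAH1B2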
Target sequence (P68402 whole entry, looked up): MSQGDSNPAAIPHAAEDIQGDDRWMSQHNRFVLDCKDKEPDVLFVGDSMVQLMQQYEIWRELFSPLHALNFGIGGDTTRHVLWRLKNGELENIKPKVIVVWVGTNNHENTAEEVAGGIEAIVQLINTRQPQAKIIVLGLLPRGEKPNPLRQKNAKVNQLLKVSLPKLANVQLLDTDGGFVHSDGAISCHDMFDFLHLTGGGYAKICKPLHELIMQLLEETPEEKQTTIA
PAFAH2 inh: PAFAH2 (human) inhibition. inhibition, % at 3.39 µM. Q99487. 340,000 tested, 0.99% active. recombinant PAFAH2, FP-rhodamine activity probe, fluorescence polarization;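 active = inhibition above the mean over all tested compounds plus 3 SD, cut at about 30% in these data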;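 also: inhibitors block probe labeling of enzyme so polarization drops; 0% = enzyme with DMSO and 100% = wells lacking PAFAH2 protein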
PAFAH1B3 inh: inhibitors of human PAFAH1B3 | Q15102 | recombinant PAFAH1B3, FP-rhodamine probe, fluorescence polarization | inhibition, % at 3.39 µM | 340,000 tested, 0.28% active;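 active = inhibition above the screen-wide average of all tested compounds plus 3 SD, cut at about 25% in these data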;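 also: 0% = enzyme with DMSO only and 100% = wells lacking PAFAH1B3 protein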
Target sequence (Q15102 whole entry, looked up): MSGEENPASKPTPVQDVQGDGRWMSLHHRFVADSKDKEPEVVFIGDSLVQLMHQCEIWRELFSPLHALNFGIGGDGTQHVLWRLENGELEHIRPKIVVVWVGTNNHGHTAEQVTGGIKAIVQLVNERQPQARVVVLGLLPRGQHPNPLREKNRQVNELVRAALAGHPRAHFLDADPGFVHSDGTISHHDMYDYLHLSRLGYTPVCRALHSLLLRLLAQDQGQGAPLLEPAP
PAFAH2 confirm: confirmation of human PAFAH2 inhibitors; shares compounds with PAFAH2 inh; recombinant PAFAH2, FP-rhodamine activity probe, fluorescence polarization; inhibition, % at 3.39 µM; 2,300 tested, 65% active; AID 493030;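 active = mean inhibition over three repeats above a set limit taken from the earlier primary screen, cut at about 30% in these data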;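 also: inhibitor blocks binding of rhodamine activity probe so polarization falls; 0% = enzyme with DMSO and 100% = wells lacking PAFAH2 protein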
* marks the source's active call; other numbers are inactive results; . = no result shown. Most compounds without a hit are left out; they make up all but 2.8% or so of the library.

SMILES | pPAFAH inh | ASAP1 GAP inh | ARFGAP1 inhibitor | PAFAH1B2 FP inh | PAFAH2 inh | PAFAH1B3 inh | PAFAH2 confirm
CCOCCCN1C(=O)C(=O)N(CC(=O)N2c3ccccc3NC(=O)CC2C)C1=O (centres undefined) | -3 | -2 | 9 | -5 | 2 | 2 | .
O=S(=O)(O)c1cccc2cccc(Nc3ccccc3)c12 | 22 | -3 | -2 | 5 | 31* | 13 | 7
COc1ccc(/C=C/C(=O)ONC2=NCCCCC2)cc1OC | 4 | 5 | 0 | 2 | 51* | -1 | 44*
Cc1cnc(C2OCCO2)c2cccc(N)c12 | . | -3 | 4 | . | . | . | .
CC(CCc1ccccc1)NC(=O)COC(=O)c1cccc(N(C)C)c1 (centres undefined) | 22 | 9 | 0 | 1 | 58* | -1 | 36*
Cc1ccc(C(=O)NNC(=O)c2ccc(Br)s2)cc1S(=O)(=O)N1CCOCC1 | 5 | 8 | 5 | 1 | 39* | 4 | -4
N/C(CC(=O)Nc1ccc(F)cc1F)=N\OC(=O)c1cccs1 | 4 | 2 | 0 | 7 | 41* | 4 | 26
CC(=O)c1cccc(NC(=O)COC(=O)c2ccc3c(c2)OCO3)c1 | 1 | 4 | 11 | -4 | 74* | -3 | 71*
O=C(COc1ccc(S(=O)(=O)NC2CCCC2)cc1)N1CCCCC1 | 7 | -2 | 3 | 2 | 2 | -7 | .
COc1ccc2[nH]c3c(c2c1)CCN1C(=O)C(CC(=O)NCc2cccc(C(F)(F)F)c2)C[C@H](C(=O)N(C(C)C)C(C)C)[C@@]31C (some centres undefined) | 3 | 0 | 7 | 5 | 4 | 8 | .
COc1cccc(/C=C/C(=O)OCC(=O)NC2CC2)c1OC | 6 | 0 | 10 | 5 | 68* | 16 | 58*
Cc1noc(NS(=O)(=O)c2ccc(NC(=O)C(Cl)(Cl)Cl)cc2)c1C | -2 | 0 | 2 | 7 | 3 | -3 | .
O=C(CN1CCC(C(=O)c2ccc(F)cc2)CC1)Nc1ccccc1Cl | 5 | 3 | 10 | 2 | 5 | 4 | .
COc1ccc(NC(=O)COC(=O)CC2CCCCC2)cc1 | 7 | 9 | 11 | -2 | 48* | 0 | 42*
CCCS(=O)(=O)NC(=O)C1(C)CCN(C(=O)c2cccs2)C1 (centres undefined) | . | -6 | -7 | . | . | . | .
COc1ccc(/C=C2/SC(c3ccc(C)cc3)=NC2=O)cc1OC | 4 | 9 | 5 | 3 | 38* | 3 | 26
CC(=O)Nc1cccc(C(=O)OCC(=O)NC2CCCCCCC2)c1 | -16 | 12 | -4 | -1 | 84* | 9 | 84*
Cc1cc(C(=O)OCC(=O)Nc2ccccc2)c(C)o1 | 4 | 8 | 11 | 0 | 78* | 5 | 74*
O=C(COC(=O)c1cccnc1Cl)Nc1cc(S(=O)(=O)N2CCCCCC2)ccc1Cl | . | 15 | -3 | 6 | 32* | 7 | 24
CC(=O)N1CCOc2ccc(S(=O)(=O)NC[C@H]3O[C@@H](n4ccc(N)nc4=O)[C@H](O)[C@@H]3O)cc21 | . | -5 | 1 | . | . | . | .
CCC1CN(S(=O)(=O)c2ccc3c(c2)NC(=O)CC(=O)N3)c2cc(Cl)ccc2O1 (centres undefined) | 2 | -3 | -10 | 11 | 45* | 5 | 20
COc1ccc(C(=O)OCC2CC(c3ccccc3)N(C)O2)cc1 (centres undefined) | 11 | -12 | -6 | 3 | 56* | 13 | 45*
CC(=O)c1ccc(S(=O)(=O)N2CCN(C(=O)c3ccc(-n4nc(C)c(Cl)c4C)cc3)CC2)cc1 | -2 | 6 | 0 | -7 | 50* | 2 | 43*
O=C1c2ccccc2C(c2nnnn2-c2ccc3c(c2)OCCO3)N1CCc1ccccc1F (centres undefined) | . | -4 | -7 | . | . | . | .
NC(=O)Nc1ccc(C(=O)OCC(=O)N2CCc3ccccc3C2)cc1 | -2 | -5 | -6 | 0 | 54* | -5 | 47*
CC(C)(C)OC(=O)C[C@@H]1C/C=C\C[C@H](CC(=O)N[C@H](CO)Cc2ccccc2)C(=O)N2CCC[C@H]2COC1=O | -5 | -17 | 2 | 0 | 4 | 7 | .
